Data reported in article PMC6828636 (European Journal of Drug Metabolism and Pharmacokinetics, 2019).
Like-named read-outs stand apart in the source and are kept apart here.

How the values were obtained:
[1] = target: CYP2C19 (Homo sapiens, UniProt P33261); assay: CYP2C19 inhibition in human liver microsomes; format: in vitro ADME; conditions: read-out: IC50, CYP2C19; human liver microsomes; substrate S-mephenytoin
Outline: (§1)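 Pooled human liver microsomes were incubated with standard CYP-selective substrates, with and without test compound at 0.03–100 μM. Standard selective inhibitors for each isoform ran in parallel as positive controls. Read-out was IC50. For CYP3A4 only, time-dependent inhibition was also tested after 30 min preincubation, using midazolam and testosterone as substrates.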

[2] = target: CYP2C9 (Homo sapiens, UniProt P11712); assay: CYP2C9 inhibition in human liver microsomes; format: in vitro ADME; conditions: read-out: IC50, CYP2C9; human liver microsomes; substrate diclofenac
Sequence of CYP2C9 (P11712 whole entry): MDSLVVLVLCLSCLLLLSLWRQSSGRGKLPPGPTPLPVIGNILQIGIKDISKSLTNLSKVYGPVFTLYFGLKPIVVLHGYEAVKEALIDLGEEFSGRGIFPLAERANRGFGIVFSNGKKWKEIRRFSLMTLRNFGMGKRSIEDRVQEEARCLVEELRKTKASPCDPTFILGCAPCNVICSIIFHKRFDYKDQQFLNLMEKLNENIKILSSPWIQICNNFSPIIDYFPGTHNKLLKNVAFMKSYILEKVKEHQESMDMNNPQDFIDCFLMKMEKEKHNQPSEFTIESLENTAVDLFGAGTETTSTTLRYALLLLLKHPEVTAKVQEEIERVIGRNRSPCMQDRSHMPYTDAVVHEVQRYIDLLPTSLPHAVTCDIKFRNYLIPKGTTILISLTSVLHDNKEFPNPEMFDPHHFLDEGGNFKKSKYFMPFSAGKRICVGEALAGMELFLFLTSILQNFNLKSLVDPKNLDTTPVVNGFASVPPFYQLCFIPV
Outline: as §1

[3] = target: CYP3A4 (Homo sapiens, UniProt P08684); assay: CYP3A4 inhibition in human liver microsomes; format: in vitro ADME; conditions: human liver microsomes
Sequence of CYP3A4 (P08684 whole entry): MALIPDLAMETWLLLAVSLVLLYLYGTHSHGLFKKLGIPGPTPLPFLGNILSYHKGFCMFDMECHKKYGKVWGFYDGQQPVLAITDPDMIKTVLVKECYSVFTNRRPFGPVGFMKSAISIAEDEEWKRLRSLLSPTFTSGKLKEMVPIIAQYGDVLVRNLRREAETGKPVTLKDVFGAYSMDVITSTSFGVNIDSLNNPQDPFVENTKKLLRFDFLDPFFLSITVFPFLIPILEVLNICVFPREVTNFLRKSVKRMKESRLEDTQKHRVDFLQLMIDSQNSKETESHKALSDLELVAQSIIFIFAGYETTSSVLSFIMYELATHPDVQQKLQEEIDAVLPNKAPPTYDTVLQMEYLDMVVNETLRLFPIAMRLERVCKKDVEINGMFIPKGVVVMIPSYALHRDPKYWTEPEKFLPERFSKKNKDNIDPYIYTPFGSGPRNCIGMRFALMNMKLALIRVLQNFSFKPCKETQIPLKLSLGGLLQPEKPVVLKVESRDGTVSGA
Outline: as §1

[4] = target: T1, CYP2C8 (Homo sapiens, UniProt P10632); assay: CYP2C8 inhibition in human liver microsomes; format: in vitro ADME; conditions: read-out: IC50, CYP2C8; human liver microsomes; substrate amodiaquine
T1 sequence (P10632 1-490): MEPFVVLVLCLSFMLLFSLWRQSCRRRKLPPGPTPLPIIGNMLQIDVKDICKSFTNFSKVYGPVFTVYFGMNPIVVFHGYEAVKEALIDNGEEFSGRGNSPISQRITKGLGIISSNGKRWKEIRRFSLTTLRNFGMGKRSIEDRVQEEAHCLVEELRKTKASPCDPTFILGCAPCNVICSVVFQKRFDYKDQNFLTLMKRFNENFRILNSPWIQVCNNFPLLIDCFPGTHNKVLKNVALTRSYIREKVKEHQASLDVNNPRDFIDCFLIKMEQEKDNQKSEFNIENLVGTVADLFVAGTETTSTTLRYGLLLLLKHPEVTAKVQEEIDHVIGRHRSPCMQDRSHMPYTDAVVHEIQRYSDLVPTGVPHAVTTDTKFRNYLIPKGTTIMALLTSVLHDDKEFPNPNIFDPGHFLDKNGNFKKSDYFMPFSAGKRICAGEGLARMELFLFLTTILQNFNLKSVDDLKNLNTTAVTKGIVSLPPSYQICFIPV
Outline: as §1

[5] = target: T2, UGT1A1 (Homo sapiens, UniProt P22309); assay: UGT1A1 inhibition in human liver microsomes; format: in vitro ADME; conditions: read-out: IC50, UGT1A1, substrate estradiol
T2 sequence (P22309 26-533): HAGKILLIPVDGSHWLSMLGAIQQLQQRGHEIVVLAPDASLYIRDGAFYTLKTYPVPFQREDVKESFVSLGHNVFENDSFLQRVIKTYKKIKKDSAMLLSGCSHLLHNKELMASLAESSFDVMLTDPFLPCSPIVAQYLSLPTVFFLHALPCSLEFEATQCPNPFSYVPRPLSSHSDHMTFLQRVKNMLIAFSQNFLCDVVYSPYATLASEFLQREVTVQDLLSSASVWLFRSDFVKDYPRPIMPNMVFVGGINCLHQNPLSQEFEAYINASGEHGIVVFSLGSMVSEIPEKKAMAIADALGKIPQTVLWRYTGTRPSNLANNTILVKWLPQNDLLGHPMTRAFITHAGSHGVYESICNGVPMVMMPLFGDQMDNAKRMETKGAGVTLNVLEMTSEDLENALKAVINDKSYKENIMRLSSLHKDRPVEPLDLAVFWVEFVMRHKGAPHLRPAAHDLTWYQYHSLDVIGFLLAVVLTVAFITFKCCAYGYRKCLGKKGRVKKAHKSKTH
Outline: (§2)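 Glucuronidation of UGT-selective substrates was measured in human liver microsomes with and without test compound, using a rank-order approach. Standard inhibitors for each isoform were incubated in parallel as positive controls.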

[6] = target: T3, CYP1A2 (Homo sapiens, UniProt P05177); assay: biochemical; format: in vitro ADME; conditions: read-out: IC50, CYP1A2; human liver microsomes; substrate phenacetin
T3 sequence (P05177 1-516): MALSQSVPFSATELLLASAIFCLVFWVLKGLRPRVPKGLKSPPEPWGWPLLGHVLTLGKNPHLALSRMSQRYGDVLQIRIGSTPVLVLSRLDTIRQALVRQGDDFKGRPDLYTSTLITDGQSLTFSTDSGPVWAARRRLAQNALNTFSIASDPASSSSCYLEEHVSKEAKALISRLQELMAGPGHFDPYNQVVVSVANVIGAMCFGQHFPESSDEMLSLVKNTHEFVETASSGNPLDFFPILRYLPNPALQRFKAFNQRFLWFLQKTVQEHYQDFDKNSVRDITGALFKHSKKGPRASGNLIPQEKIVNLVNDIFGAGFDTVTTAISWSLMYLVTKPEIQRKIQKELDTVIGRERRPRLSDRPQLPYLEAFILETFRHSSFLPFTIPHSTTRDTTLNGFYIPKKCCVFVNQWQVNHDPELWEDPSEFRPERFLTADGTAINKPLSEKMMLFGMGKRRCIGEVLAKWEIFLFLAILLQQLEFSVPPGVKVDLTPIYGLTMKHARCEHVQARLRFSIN

[7] = Clinical plasma and intestinal concentrations of darolutamide; design: species or system human
[8] = target: T4, CYP2A6 (Homo sapiens, UniProt P11509); assay: CYP2A6 inhibition in human liver microsomes; format: in vitro ADME; conditions: read-out: IC50, CYP2A6; human liver microsomes; substrate coumarin
T4 sequence (P11509 1-494): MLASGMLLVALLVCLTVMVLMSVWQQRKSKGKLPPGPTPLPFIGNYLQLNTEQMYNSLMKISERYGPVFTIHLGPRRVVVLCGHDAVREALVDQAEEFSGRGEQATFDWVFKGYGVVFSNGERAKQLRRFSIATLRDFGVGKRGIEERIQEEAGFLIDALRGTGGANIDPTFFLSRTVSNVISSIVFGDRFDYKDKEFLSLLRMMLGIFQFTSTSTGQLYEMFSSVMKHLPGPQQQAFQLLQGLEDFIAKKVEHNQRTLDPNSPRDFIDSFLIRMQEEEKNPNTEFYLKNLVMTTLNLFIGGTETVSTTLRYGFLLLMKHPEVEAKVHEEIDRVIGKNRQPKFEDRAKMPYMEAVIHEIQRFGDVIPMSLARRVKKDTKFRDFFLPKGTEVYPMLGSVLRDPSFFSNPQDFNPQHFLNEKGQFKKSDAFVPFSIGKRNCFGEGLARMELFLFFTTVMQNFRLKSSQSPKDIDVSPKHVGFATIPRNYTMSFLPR
Outline: as §1

[9] = target: UGT1A9 (Homo sapiens, UniProt O60656); assay: UGT1A9 inhibition in human liver microsomes; format: in vitro ADME
Sequence of UGT1A9 (O60656 26-530): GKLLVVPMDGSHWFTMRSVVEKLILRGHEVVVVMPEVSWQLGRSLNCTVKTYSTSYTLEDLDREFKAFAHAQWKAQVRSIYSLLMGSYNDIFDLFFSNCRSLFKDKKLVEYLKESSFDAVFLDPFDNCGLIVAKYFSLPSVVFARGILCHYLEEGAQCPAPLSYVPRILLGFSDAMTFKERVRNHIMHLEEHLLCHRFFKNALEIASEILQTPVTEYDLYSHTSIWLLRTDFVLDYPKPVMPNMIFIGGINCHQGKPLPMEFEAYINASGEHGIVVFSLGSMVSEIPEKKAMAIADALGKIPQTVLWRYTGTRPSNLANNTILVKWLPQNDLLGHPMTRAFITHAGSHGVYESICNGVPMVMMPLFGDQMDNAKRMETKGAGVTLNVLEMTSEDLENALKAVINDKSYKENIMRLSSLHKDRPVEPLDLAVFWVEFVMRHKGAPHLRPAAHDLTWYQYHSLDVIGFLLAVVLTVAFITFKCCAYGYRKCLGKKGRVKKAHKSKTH
Outline: as §2

[10] = target: CYP2D6 (Homo sapiens, UniProt P10635); assay: CYP2D6 inhibition in human liver microsomes; format: in vitro ADME; conditions: read-out: IC50, CYP2D6; human liver microsomes; substrate dextromethorphan
Sequence of CYP2D6 (P10635 whole entry): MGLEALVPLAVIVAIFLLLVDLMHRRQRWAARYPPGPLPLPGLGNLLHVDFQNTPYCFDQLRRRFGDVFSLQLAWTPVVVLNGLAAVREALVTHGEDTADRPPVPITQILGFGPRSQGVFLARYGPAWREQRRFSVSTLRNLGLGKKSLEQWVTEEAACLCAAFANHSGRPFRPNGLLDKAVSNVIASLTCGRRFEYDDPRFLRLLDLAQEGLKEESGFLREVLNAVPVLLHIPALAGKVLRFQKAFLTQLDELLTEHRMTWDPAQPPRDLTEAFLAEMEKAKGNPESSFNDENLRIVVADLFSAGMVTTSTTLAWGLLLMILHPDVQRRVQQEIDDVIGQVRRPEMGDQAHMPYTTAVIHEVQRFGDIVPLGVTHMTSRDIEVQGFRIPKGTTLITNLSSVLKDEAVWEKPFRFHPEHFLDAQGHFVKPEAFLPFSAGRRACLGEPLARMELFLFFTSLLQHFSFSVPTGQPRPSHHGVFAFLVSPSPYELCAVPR
Outline: as §1

[11] = target: CYP2E1 (Homo sapiens, UniProt P05181); assay: CYP2E1 inhibition in human liver microsomes; format: in vitro ADME; conditions: read-out: IC50, CYP2E1; human liver microsomes; substrate chlorzoxazone
Sequence of CYP2E1 (P05181 whole entry): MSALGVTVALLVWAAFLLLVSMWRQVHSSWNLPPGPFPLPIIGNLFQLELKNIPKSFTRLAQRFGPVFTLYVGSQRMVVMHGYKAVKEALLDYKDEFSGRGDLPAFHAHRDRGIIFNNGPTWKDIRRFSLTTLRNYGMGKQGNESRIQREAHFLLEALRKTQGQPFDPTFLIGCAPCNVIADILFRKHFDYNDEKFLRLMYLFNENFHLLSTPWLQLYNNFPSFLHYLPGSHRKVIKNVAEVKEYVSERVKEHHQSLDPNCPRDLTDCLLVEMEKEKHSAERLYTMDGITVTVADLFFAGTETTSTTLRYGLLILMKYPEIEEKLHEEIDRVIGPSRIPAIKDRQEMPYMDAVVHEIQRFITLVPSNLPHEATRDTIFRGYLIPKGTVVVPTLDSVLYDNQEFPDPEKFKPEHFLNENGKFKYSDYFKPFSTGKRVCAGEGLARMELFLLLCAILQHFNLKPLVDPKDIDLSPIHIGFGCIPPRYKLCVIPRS
Outline: as §1

[12] = target: T5, CYP2B6 (Homo sapiens, UniProt P20813); assay: biochemical; format: in vitro ADME; conditions: read-out: IC50, CYP2B6; human liver microsomes; substrate bupropion
T5 sequence (P20813 1-491): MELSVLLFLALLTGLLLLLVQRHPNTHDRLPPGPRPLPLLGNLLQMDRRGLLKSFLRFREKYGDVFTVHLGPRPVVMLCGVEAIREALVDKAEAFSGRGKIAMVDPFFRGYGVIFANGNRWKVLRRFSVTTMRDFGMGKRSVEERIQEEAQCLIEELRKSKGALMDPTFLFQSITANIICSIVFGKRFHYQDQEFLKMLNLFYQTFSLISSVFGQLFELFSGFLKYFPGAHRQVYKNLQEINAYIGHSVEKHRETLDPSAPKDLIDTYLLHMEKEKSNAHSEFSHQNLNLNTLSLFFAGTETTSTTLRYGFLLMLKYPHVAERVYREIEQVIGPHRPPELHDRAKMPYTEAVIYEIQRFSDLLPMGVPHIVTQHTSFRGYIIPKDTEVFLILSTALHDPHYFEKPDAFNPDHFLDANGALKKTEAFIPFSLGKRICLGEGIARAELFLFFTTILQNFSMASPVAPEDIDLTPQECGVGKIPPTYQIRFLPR

[13] = format: in vivo, human; conditions: healthy male volunteers
[14] = Phase I study: darolutamide effect on rosuvastatin pharmacokinetics; format: in vivo, human
[15] = cited from earlier work
[16] = read-out: IC50, CYP3A4 (with pre-incubation), substrate midazolam, 30 min pre-incubation
[17] = read-out: IC50, CYP3A4 (with pre-incubation), substrate testosterone, 30 min pre-incubation
[18] = read-out: IC50, CYP3A4, substrate midazolam
[19] = read-out: IC50, CYP3A4, substrate testosterone
[20] = midazolam 1 mg and dabigatran etexilate 75 mg cocktail, darolutamide 600 mg

Sequence of CYP2C19 (P33261 whole entry, canonical isoform): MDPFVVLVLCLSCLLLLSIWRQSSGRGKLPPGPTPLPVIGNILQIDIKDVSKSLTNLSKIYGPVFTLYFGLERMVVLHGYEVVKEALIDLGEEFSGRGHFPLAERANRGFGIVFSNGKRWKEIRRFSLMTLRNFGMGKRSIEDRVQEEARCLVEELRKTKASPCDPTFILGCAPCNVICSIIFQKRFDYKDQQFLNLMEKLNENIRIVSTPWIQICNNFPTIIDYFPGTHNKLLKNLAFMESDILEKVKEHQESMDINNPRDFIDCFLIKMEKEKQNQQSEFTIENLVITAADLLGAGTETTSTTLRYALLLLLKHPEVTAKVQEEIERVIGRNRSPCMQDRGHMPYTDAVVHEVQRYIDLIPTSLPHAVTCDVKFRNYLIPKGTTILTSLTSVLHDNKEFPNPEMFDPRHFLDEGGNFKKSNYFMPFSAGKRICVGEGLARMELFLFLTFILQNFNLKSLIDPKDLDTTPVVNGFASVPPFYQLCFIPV

Row | Compound | IC50 [1] [µM] | IC50 [2] [µM] | IC50 [3, 16] [µM] | IC50 [3, 17] [µM] | IC50 [3, 18] [µM] | IC50 [3, 19] [µM] | IC50 [4] [µM] | IC50 [5] [µM] | IC50 [6] [µM] | plasma concentration of unbound drug [7] [µM] | IC50 [8] [µM] | IC50 [10] [µM] | IC50 [11] [µM] | IC50 [12] [µM] | tmax in the presence and absence of darolutamide [13] | t½ in the presence and absence of darolutamide [13] | reduction in Cmax with co-administered darolutamide versus alone [13, 20] [%] | also measured
1 | C[C@@H](Cn1ccc(-c2ccc(C#N)c(Cl)c2)n1)NC(=O)c1cc([C@@H](C)O)[nH]n1 [(S,R)-darolutamide] | 46.7 | 22.6 | > 50 | > 50 | > 50 | > 50 | 36.2 | 26.5 | > 50 | < 0.6 | > 50 | > 50 | > 50 | > 50 |  |  |  | IC50 ([9]; read-out: IC50, UGT1A9, substrate propofol): 12.5 µM; Ki ([9]; read-out: Ki, UGT1A9): 6.32 µM
2 | C[C@H](O)c1cc(C(=O)N[C@@H](C)Cn2ccc(-c3ccc(C#N)c(Cl)c3)n2)n[nH]1 [(S,S)-darolutamide] | > 50 | > 50 | > 50 | > 50 | > 50 | > 50 | 46.3 | 31.7 | > 50 | < 0.6 | > 50 | 40.2 | > 50 | > 50 |  |  |  | 
3 | Cc1ncc2n1-c1ccc(Cl)cc1C(c1ccccc1F)=NC2 [midazolam] |  |  |  |  |  |  |  |  |  |  |  |  |  |  | comparable | comparable | ~32 | 
4 | [H]/N=C(/N)c1ccc(NCc2nc3cc(C(=O)N(CCC(=O)O)c4ccccn4)ccc3n2C)cc1 [non-conjugated dabigatran, dabigatran] |  |  |  |  |  |  |  |  |  |  |  |  |  |  | comparable | comparable | 16 | reduction in AUC with co-administered darolutamide versus alone [13, 20]: 9%
5 | CC(C)c1nc(N(C)S(C)(=O)=O)nc(-c2ccc(F)cc2)c1/C=C/[C@@H](O)C[C@@H](O)CC(=O)O [rosuvastatin] |  |  |  |  |  |  |  |  |  |  |  |  |  |  |  |  |  | effect of darolutamide comedication on t½ ([14]; healthy subjects): did not affect; increase in rosuvastatin exposure with darolutamide ([14]; healthy subjects, rosuvastatin 5 mg, darolutamide 600 mg twice daily): approximately fivefold; observed exposure as % of the reported fasted AUC(0–24) ([14]; human, in vivo): 34%; incidence of treatment-emergent AEs, alone versus with concomitant darolutamide ([14]; single doses of rosuvastatin 5 mg): similar; fraction absorbed (fa) [15]: 0.5; AUC(0–24) ([15]; single dose of 5 mg rosuvastatin, healthy subjects, fasted condition): 19.2 µg·h/L
